Assay [1] relates to Plasmodium falciparum. Nature of the assay: Antimalarial activity against chloroquine-sensitive Plasmodium falciparum D6. The format is functional, organism-based.
A short description of assay [2]: Evaluated for the neurotoxicity against NB2a Neuroblastoma cells. In kind it is functional, cell-based, Mus musculus. Summed up:
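Neurite outgrowth assay in NB2a neuroblastoma cells grown in high-glucose DMEM with 5% horse serum and 5% fetal calf serum, 37 °C, 5% CO2. Cells plated at 15 000 cells/mL. After 24 h, switched to serum-free medium with 0.5 mM dibutyryl cAMP plus drug at 10 and 0.1 µM for a further 24 h. Cells fixed in formaldehyde and stained with Coomassie. Average neurite length per cell measured by image analysis over 10 fields of about 20 cells; IC50 reported.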

The subject of assay [3] is Plasmodium falciparum. In words: Antimalarial activity against chloroquine-resistant Plasmodium falciparum W2. The format is functional, organism-based.
The test system of assay [4] is Mus musculus. Nature of the assay: Evaluated for the percentage of subcutaneously to Plasmodium berghei infected mice on days 3, 4, and 5 post infection. The format is functional. Summed up:
(§1)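 Modified Thompson test. Five-week-old CD-1 mice infected ip on day 0 with drug-sensitive P. berghei KBG 173 trophozoites from a donor mouse at 60% parasitemia. Groups of five or seven mice dosed sc b.i.d. on days 3, 4 and 5 at 64 mg/kg/day. Parasitemia read on Giemsa-stained blood films on day 6, then weekly to day 60. Survival followed; mice alive and blood-film negative at day 60 counted as cured.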

Assay [5] relates to Mus musculus. Nature of the assay: Evaluated for the survival of the mice when 64 mg/kg/day was administered subcutaneously to Plasmodium berghei infected mice on days 3, 4, and 5 post infection; 7/C(C=survival beyond 60 days). The format is functional, organism-based. Summed up: as §1
For assay [6], the system named is Mus musculus. Nature of the assay: Evaluated for the survival of the mice when 128 mg/kg/day was administered orally to Plasmodium berghei infected mice on days 3, 4, and 5 post infection; 5/C(C=survival beyond 60 days). In kind it is functional, organism-based. Summed up:
(§2)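 Modified Thompson test. Five-week-old CD-1 mice infected ip on day 0 with drug-sensitive P. berghei KBG 173 trophozoites from a donor mouse at 60% parasitemia. Groups of five or seven mice dosed po b.i.d. on days 3, 4 and 5 at 128 mg/kg/day. Giemsa blood films taken on day 6, then weekly to day 60. Day of death recorded; mice alive and blood-film negative at day 60 counted as cured.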

Assay [7] has as its system Mus musculus. Nature of the assay: Evaluated for the survival of the mice when 128 mg/kg/day was administered orally to Plasmodium berghei infected mice on days 3, 4, and 5 post infection.1/8, 2/16, 1/32, 3/C(C=survival beyond 60 days). In kind it is functional, organism-based. The method, boiled down:
as §2

The test system of assay [8] is Mus musculus. Nature of the assay: Evaluated for the survival of the mice when 64 mg/kg/day was administered subcutaneously to Plasmodium berghei infected mice on days 3, 4, and 5 post infection;1/8, 2/9, 1/10, 1/13. In kind it is functional, organism-based. Summed up:
as §1

Assay [9] concerns Mus musculus. In words: Evaluated for the survival of the mice when 128 mg/kg/day was administered orally to Plasmodium berghei infected mice on days 3, 4, and 5 post infection; 1/15; 1/17; 1/18; 2/C(C=Survival beyond 60 days). In kind it is functional, organism-based. Summed up:
as §2

Assay [10] concerns Mus musculus. In words: Evaluated for the survival of the mice when 64 mg/kg/day was administered subcutaneously to Plasmodium berghei infected mice on days 3, 4, and 5 post infection;1/9, 2/10, 1/18, 1/19. The format is functional, organism-based. Summed up: as §1
For assay [11], the system named is Mus musculus. Nature of the assay: Evaluated for the survival of the mice when 64 mg/kg/day was administered subcutaneously to Plasmodium berghei infected mice on days 3, 4, and 5 post infection;1/8, 1/9, 1/10, 1/12, 1/15. The format is functional, organism-based. Summed up:
as §1

Assay [12] has as its system Mus musculus. Nature of the assay: Evaluated for the survival of the mice when 128 mg/kg/day was administered orally to Plasmodium berghei infected mice on days 3, 4, and 5 post infection;1/9 1/26 3/C(C=survival beyond 60 days). In kind it is functional, organism-based. The method, boiled down:
as §2

The IC50 is the concentration at which inhibition is half-maximal.

`CC(C)C1CCC(C)C2(C1)OOC1(CC(C(C)C)CCC1C)OO2` (stereo unspecified): the IC50 in assay [1] turned out to be 140 nM; in [2], 40 nM; in [3], 94 nM.

As for `CC1(C)CC(C)(C)CC2(C1)OOC1(CC(C)(C)CC(C)(C)C1)OO2`, the concentration for half-maximal inhibition (IC50) was more than 1000 nM in assay [1], 3.6 nM in assay [2] and more than 1000 nM in [3].

Consider `CC1CCC2(OOC3(CCC(C)CC3C)OO2)C(C)C1` (stereo unspecified), for which the figures for the half-maximal inhibitory concentration (IC50) in assay [1], in [2] and in [3] were 110 nM, more than 1 nM and 49 nM, respectively.

For the compound `CCC[C@@H]1CCCCC12OOC1(CCCC[C@@H]1CCC)OO2` (stereo partly specified), the IC50 in assay [1] was 84 nM; in assay [3] it was 39 nM.

As for `CC(C)(C)C1CCC2(CC1)OOC1(CCC(C(C)(C)C)CC1)OO2` (stereo unspecified), the IC50 is 200 nM in assay [1], 2.8 nM in assay [2] and 100 nM in assay [3].

As to `CC1CC(C)CC2(C1)OOC1(CC(C)CC(C)C1)OO2` (stereo unspecified), the Parasitemia in assay [4] was 82%. In addition, the IC50 in assay [1] was determined as 30 nM; in assay [2], 6.7 nM; in assay [3] it was 15 nM.

`CC(C)(C)[C@H]1CCCCC12OOC1(CCCC[C@H]1C(C)(C)C)OO2` (stereo partly specified): the values for the IC50 in assay [1], in assay [2] and in [3] were more than 300 nM, 3.4 nM and 160 nM, respectively.

In the case of `CCO[C@H]1O[C@@H]2O[C@@]3(C)CC[C@H]4[C@H](C)CC[C@@H]([C@H]1C)[C@@]24OO3` [ARTEMOTIL], the Parasitemia in assay [4] was found to be 0%. Besides, the results for the IC50 in [1] and in [3] were 2.7 nM and 1.4 nM, respectively. In addition, the “No. of mice dead/day died” value in assay [5] and in [6] was “survival beyond 60 days” in each case.

Turning to `CC1CCCC2(C1)OOC1(CCCC(C)C1)OO2` (stereo unspecified), the IC50 in assay [1] is 76 nM; in assay [2] it was 16 nM; in assay [3], 51 nM.

Turning to `CC1CCC(C(C)C)C2(C1)OOC1(CC(C)CCC1C(C)C)OO2` (stereo unspecified), the Parasitemia in [4] was determined as 7%. The IC50 was determined as 47 nM in assay [1], 37 nM in assay [2] and 37 nM in assay [3]. Besides, the “No. of mice dead/day died” value in [7] and in assay [8] was “survival beyond 60 days” each time.

As for `CO[C@H]1O[C@@H]2O[C@@]3(C)CC[C@H]4[C@H](C)CC[C@@H]([C@H]1C)[C@@]24OO3` [ARTEMETHER], the IC50 in [2] was 351 nM.

Regarding `CC1(C)CCC2(CC1)OOC1(CCC(C)(C)CC1)OO2`, the half-maximal inhibitory concentration (IC50) is more than 1000 nM in assay [1], 2 nM in assay [2] and more than 1000 nM in assay [3].

As to `CC1CCCC2(OOC3(CCCC(C)C3C)OO2)C1C` (stereo unspecified), in assay [4], the Parasitemia stood at 3%. Moreover, the IC50 in assay [1] came to 50 nM; in [3] it was 43 nM.

`CC[C@@H]1CCCCC12OOC1(CCCC[C@@H]1CC)OO2` (stereo partly specified) had a Parasitemia in [4] of 28%. In addition, the values for the half-maximal inhibitory concentration (IC50) in assay [1], in assay [2] and in assay [3] were 23 nM, 9.3 nM and 19 nM, respectively.

Consider `CC1CC(C)(C)CCC12OOC1(CCC(C)(C)CC1C)OO2` (stereo unspecified), for which the IC50 is more than 1000 nM in assay [1], 1.4 nM in assay [2] and more than 1000 nM in assay [3].

Consider `C[C@@H]1CC[C@H]2[C@@H](C)C(=O)O[C@@H]3O[C@@]4(C)CC[C@@H]1[C@]32OO4` [ARTEMISININ], for which the IC50 is 8.4 nM in assay [1] and 7.3 nM in assay [3].

`CC1CCC2(CC1C)OOC1(CCC(C)C(C)C1)OO2` (stereo unspecified) yielded a Parasitemia in [4] of 14%. Further, the “No. of mice dead/day died” value in assay [9] and in assay [10] was “Survival beyond 60 days” throughout. In addition, the 50% inhibitory concentration (IC50) was 12 nM in [1], 4.4 nM in assay [2] and 10 nM in assay [3].

Compound `C[C@@H]1CCCCC12OOC1(CCCC[C@@H]1C)OO2` (stereo partly specified) [WR-148999] gave a Parasitemia in assay [4] of 11%. The IC50 is 55 nM in [1], 8.4 nM in assay [2] and 32 nM in [3].

On to `CC1CCC2(CC1)OOC1(CCC(C)CC1)OO2` (stereo unspecified), for which, in [4], the Parasitemia is 22%. For the same compound, the figures for the IC50 in assay [1], in assay [2] and in assay [3] were 23 nM, 1.1 nM and 21 nM, respectively.

For `CC1CCC(C)C2(C1)OOC1(CC(C)CCC1C)OO2` (stereo unspecified), the “No. of mice dead/day died” value in assay [11] and in assay [12] was “survival beyond 60 days” throughout. This compound had a Parasitemia in assay [4] of 13%. The IC50 was 15 nM in [1], 17 nM in [2] and 19 nM in assay [3].

Values taken from ChEMBL document CHEMBL1133466, “Synthesis and antimalarial activity of sixteen dispiro-1,2,4, 5-tetraoxanes: alkyl-substituted 7,8,15,16-tetraoxadispiro[5.2.5. 2]hexadecanes” (J Med Chem, 2000).
